Data set [1] is described as follows: AUC (0 to 480 min) in mouse liver at 23 umol/kg, ip administered as bolus by LC-MS analysis. It counts as ADME, organism-based. More on the design: dose 23 umol/kg, time < 8 hr, route intraperitoneal. Conditions: in vivo, 8 h. The procedure, abridged:
(§1)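 Male adult mice (25 ± 5 g) given a single i.p. bolus at 23 µmol/kg. The dosing solution was 1.36 mM in 10% (v/v) DMSO, 20% (w/v) hydroxypropyl-β-cyclodextrin and 0.9% NaCl. Animals were decapitated at seven time points from 10 to 480 min. Plasma and tissues were acetonitrile-precipitated with repaglinide internal standard and analysed by LC-MS. Parameters were derived from concentration–time data, mean ± SEM (n=3).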

Data set [2] deals with T1, Large neutral amino acids transporter small subunit 2 (Homo sapiens) (UniProt Q9UHI5).
T1 sequence (whole entry): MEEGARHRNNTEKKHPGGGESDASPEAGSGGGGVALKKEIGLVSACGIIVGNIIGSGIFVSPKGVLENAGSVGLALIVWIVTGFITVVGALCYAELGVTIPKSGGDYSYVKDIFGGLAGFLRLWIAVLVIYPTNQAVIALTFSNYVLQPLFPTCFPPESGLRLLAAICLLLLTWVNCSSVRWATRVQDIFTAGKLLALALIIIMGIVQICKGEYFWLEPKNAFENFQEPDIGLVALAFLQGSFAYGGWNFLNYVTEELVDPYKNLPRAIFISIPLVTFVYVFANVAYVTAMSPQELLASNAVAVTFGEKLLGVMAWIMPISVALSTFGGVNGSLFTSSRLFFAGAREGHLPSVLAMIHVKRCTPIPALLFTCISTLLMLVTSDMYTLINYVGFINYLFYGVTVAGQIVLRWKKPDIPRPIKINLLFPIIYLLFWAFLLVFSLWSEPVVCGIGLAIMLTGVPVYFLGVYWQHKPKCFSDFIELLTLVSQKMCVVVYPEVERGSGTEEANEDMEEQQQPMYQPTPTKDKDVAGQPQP
The data set is described as follows: Competitive inhibition of [14C]-L-alanine uptake at LAT2 in human MCF7 cells at 50 to 1000 uM measured during 5 mins by liquid scintillation counting. The data set is classed as cell-based. The method in brief:
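MCF-7 cells were seeded at 1 × 10^5 cells/well and used one day later. Cells were washed and pre-incubated 10 min at 37 °C in HEPES-buffered HBSS (choline chloride, pH 7.4). Uptake of 10.0 µM [14C]-L-alanine ran 5 min at 37 °C with test agent (1–1000 µM) or DMSO blank. Cells were then given three ice-cold washes, lysed in 0.1 M NaOH and counted by liquid scintillation; n=3.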

The nature of data set [3]: Tmax in mouse prostate at 23 umol/kg, ip administered as bolus by LC-MS analysis. It counts as ADME, organism-based, Prostate gland. The method in brief: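 Adult male mice (25 ± 5 g) given a single i.p. bolus of 23 µmol/kg, dosing solution 1.36 mM in 10% (v/v) DMSO, 20% (w/v) hydroxypropyl-β-cyclodextrin, 0.9% NaCl in water. Decapitation at time points 10–480 min; plasma, brain, liver, prostate, kidney, heart collected. Acetonitrile precipitation with repaglinide internal standard, LC-MS (ESI positive). tmax and t½β taken from concentration-time data; mean ± SEM, n=3.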

The target in data set [4] is T2, Large neutral amino acids transporter small subunit 1 (Homo sapiens, UniProt Q01650). The data set is described as follows: Drug uptake in human MCF7 cells assessed as LAT1 mediated drug transport per mg of protein at 100 uM measured 5 mins after warm wash by HPLC analysis. It counts as ADME, cell-based. The note with it: mcf7, 5 min. The method in brief: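 MCF-7 monolayers were incubated with 100 µM compound in HBSS at 37 °C for 5 or 30 min. Cells got three washes with ice-cold or warm (37 °C) HBSS; in the warm 30 min arm they were washed after 5 min and again after 30 min. Lysates (0.1 M NaOH) were quantified by HPLC-UV against a spiked lysate standard curve and normalised to protein (Bio-Rad assay).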

A short description of data set [5]: fCmax in mouse plasma at 23 umol/kg, ip administered as bolus by LC-MS analysis. It counts as ADME, organism-based. Conditions: in vivo. The procedure, abridged:
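Male mice (25 ± 5 g) dosed i.p. as a bolus at 23 µmol/kg in DMSO/hydroxypropyl-β-cyclodextrin/saline vehicle, sampled at time points 10–480 min; plasma and tissue homogenates (1:3 water) analysed by LC-MS. […] Mean ± SEM.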

Data set [6] addresses T2, Large neutral amino acids transporter small subunit 1. The data set is described as follows: Competitive inhibition of [14C]-L-leucine uptake at LAT1 in human MCF7 cells preincubated for 5 mins followed by addition of substrate measured during 5 mins by liquid scintillation counting. It counts as cell-based.
The nature of data set [7]: Terminal half life in mouse heart at 23 umol/kg, ip administered as bolus by LC-MS analysis. It counts as ADME, organism-based. Conditions: read-out: beta t1/2. The method in brief: as §1
In data set [8] the target is T2, Large neutral amino acids transporter small subunit 1. The data set is described as follows: Inhibition of LAT1 in human MCF7 cells assessed as potentiation of bestatin-induced antiproliferative activity by measuring reduction in cell viability at 100 uM measured after 72 hrs by resazurin dye-based fluorimetric analysis. The method in brief:
(§2)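 MCF-7 cells seeded 2 × 10^4/well on collagen-coated plates, treated one day later in growth medium with inhibitor (25 or 100 µM) plus bestatin or cisplatin (100 µM) for up to 3 days. Viability read daily by resazurin fluorescence (ex 560/em 590 nm). Viability is treated relative to untreated control. Mean ± SD, n=3.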
On the technique in general: The colour change of resazurin is a common sign of viable cells or microbes.

For data set [9], the target named is T3, Large neutral amino acids transporter small subunit 1 (Mus musculus, UniProt Q9Z127). The data set is described as follows: Ratio of Kin for L-leucine to Kin for test compound for LAT1-mediated drug uptake in mouse brain. The data set is classed as ADME, tissue-based. The note with it: in vivo. The procedure, abridged: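 In situ brain perfusion in anaesthetised adult male mice (ketamine/xylazine i.p.) via right common carotid at 2.5 mL/min, 37 °C. Perfusate was 0.157 µM [14C]-L-leucine for 30 s or 100 µM test compound for 60 s, then 2 s drug-free buffer at 4 °C. Kin = Qtot/(Cpf × T). Mean ± SD, n=3-4.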

For data set [10], the target named is T3, Large neutral amino acids transporter small subunit 1. Briefly: Drug uptake in mouse brain assessed as LAT1-mediated unidirectional transfer constant measured after perfusion. The note with it: in vivo. The data set is classed as ADME, tissue-based. The procedure, abridged:
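In situ brain perfusion in anaesthetised male mice used 100 µM compound at 37 °C, 2.5 mL/min, for 60 s, then 2 s drug-free buffer at 4 °C. Kin = Qtot/(Cpf × T); mean ± SD, n=3.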

Data set [11] addresses T2, Large neutral amino acids transporter small subunit 1. Briefly: Inhibition of LAT1 in human MCF7 cells assessed as potentiation of bestatin-induced antiproliferative activity by measuring reduction in cell viability at 25 uM measured after 48 hrs by resazurin dye-based fluorimetric analysis. The procedure, abridged:
as §2

Data set [12] has the same target. The data set is described as follows: Competitive binding to LAT1 in human MCF7 cells at 100 uM after 30 mins in presence of unselective OATP substrate L-thyroxine by HPLC analysis. It counts as cell-based. The method in brief:
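MCF-7 cells incubated 30 min at 37 °C in HBSS (pH 7.4) holding 100 µM test compound plus 500 µM competitor. Cells washed three times with ice-cold HBSS and lysed in 0.1 M NaOH. Cell-associated compound measured by HPLC against a lysate-spiked standard curve and normalised to protein. Mean ± SD, n=3.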

The next data set has as its system MCF7. The data set is described as follows: Antiproliferative activity against human MCF7 cells assessed as reduction in cell viability measured after 72 hrs by resazurin dye-based fluorimetric analysis. It counts as functional. The method in brief: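 MCF-7 cells were seeded at 2 × 10^4 cells/well on collagen-coated plates and treated one day later. Agents were given alone or combined (25 or 100 µM with 100 µM partner drug) in growth medium for 3 days. Viability was read daily by resazurin fluorescence (ex 560/em 590 nm) and expressed relative to untreated controls.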

Molecules are shown by their SMILES. Calls of active or inactive are those of the source. The rule behind the calls is not given here.

T2 sequence (Q01650 whole entry): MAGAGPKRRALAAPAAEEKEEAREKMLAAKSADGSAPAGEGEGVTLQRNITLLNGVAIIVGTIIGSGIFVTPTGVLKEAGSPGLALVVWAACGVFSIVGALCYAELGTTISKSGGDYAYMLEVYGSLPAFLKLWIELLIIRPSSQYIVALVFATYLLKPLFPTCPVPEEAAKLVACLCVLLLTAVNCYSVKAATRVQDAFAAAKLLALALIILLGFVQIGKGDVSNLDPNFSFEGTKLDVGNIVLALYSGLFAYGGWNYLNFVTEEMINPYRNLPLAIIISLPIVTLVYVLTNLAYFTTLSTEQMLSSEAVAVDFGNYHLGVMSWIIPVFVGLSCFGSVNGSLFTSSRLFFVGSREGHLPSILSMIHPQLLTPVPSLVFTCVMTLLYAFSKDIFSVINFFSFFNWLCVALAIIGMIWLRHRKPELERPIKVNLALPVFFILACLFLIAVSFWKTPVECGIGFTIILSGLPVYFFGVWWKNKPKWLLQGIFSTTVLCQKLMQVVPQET
T3 sequence (Q9Z127 whole entry, the tested form may be a part): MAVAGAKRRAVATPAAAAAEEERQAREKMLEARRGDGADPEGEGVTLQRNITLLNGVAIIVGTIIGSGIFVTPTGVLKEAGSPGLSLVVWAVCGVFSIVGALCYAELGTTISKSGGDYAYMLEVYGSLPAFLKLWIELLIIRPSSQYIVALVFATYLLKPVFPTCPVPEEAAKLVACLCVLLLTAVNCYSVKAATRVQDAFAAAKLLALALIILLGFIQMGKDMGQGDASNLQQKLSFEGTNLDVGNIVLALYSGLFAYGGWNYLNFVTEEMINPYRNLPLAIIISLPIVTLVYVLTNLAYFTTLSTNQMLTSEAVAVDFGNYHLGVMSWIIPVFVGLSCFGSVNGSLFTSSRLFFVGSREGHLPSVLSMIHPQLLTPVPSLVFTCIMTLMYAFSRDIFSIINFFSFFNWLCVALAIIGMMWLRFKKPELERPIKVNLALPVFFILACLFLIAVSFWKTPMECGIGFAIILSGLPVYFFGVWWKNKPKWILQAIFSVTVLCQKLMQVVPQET

The term Tmax denotes the time at which the peak concentration occurs. By IC50 is commonly meant the midpoint of a concentration-inhibition curve. `CNC(=O)COc1ccc(-c2c(C#N)c(NC(=O)c3cccc(C[C@H](N)C(=O)O)c3)n3c(nc4ccccc43)c2C#N)cc1`: the AUC in data set [1] stood at 1930 nmol/g/min. Further, in data set [2], the inhibition entry was “inactive”. The time of peak concentration (Tmax) in data set [3] is 30 min. For the same compound, in data set [4], the Drug uptake was found to be 1.43 nmol/mg. In [5], this compound yielded a fCmax of 0.19 nmol/mL. For the same compound, the concentration for half-maximal inhibition (IC50) in data set [6] worked out at 18.2 µM; in the data set with MCF7 (MCF7, 72 h) it was 124 µM. Also, in data set [6], the inhibition result was “Dose-dependent effect”. For the same compound, the half-life in [7] worked out at 19.8 min. In addition, the Activity in data set [8] was 68.6%; in data set [11] it was 40.5%; in the data set with MCF7, “Dose-dependent effect”. In data set [9], the Ratio was 156. Moreover, the Kin in data set [10] came out at 8.2 ×10⁻⁵ ml/s/g. Further, the outcome in data set [12] was Active.

These data come from ChEMBL document CHEMBL4425108, “A Selective and Slowly Reversible Inhibitor of l-Type Amino Acid Transporter 1 (LAT1) Potentiates Antiproliferative Drug Efficacy in Cancer Cells” (J Med Chem, 2016).
